Data as given in ChEMBL document CHEMBL3621107, “Ring fusion strategy for synthesis and lead optimization of sulfur-substituted anthra[1,2-c][1,2,5]thiadiazole-6,11-dione derivatives as promising scaffold of antitumor agents” (Eur J Med Chem, 2015).

How the values were obtained:
K562 = assay: Cytotoxicity against human K562 cells assessed as cell growth at 10 uM after 48 hrs by SRB assay relative to control; assay type: functional; conditions: K562, 48 h, read-out: Activity
Procedure, shortened: (§1)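 First-stage NCI-60 screen by the NCI Developmental Therapeutics Program. Each compound was tested once at a single concentration of 10 μM against the 60-cell-line panel. Growth percentage was reported for each cell line.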

HOP-62 = assay: Cytotoxicity against human HOP62 cells assessed as cell growth at 10 uM after 48 hrs by SRB assay relative to control; assay type: functional; conditions: HOP-62, 48 h, read-out: Activity; procedure, shortened: as §1
SR = assay: Cytotoxicity against human SR cells assessed as cell growth at 10 uM after 48 hrs by SRB assay relative to control; assay type: functional; conditions: read-out: Activity
Procedure, shortened: (§2)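 NCI-60 one-dose screen run by NCI DTP: each cell line exposed to a single 10 µM dose, and percentage growth recorded against untreated growth.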

MCF7 = assay: Cytotoxicity against human MCF7 cells assessed as cell growth at 10 uM after 48 hrs by SRB assay relative to control; assay type: functional; conditions: MCF7, 48 h, read-out: Activity; procedure, shortened: as §1
OVCAR-4 [1] = assay: Cytotoxicity against human OVCAR4 cells assessed as cell growth at 10 uM after 48 hrs by SRB assay relative to control; assay type: functional; conditions: OVCAR-4, 48 h, read-out: Activity
Procedure, shortened: (§3)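 First-stage NCI DTP one-dose screen against the 60 human tumour cell line panel. Compounds were tested at a single 10 μM level, and results are given as growth percentage.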

COLO 205 = assay: Cytotoxicity against human COLO205 cells assessed as cell growth at 10 uM after 48 hrs by SRB assay relative to control; assay type: functional; conditions: COLO 205, 48 h, read-out: Activity; procedure, shortened: as §1
SF-268 = assay: Cytotoxicity against human SF268 cells assessed as cell growth at 10 uM after 48 hrs by SRB assay relative to control; assay type: functional; conditions: SF-268, 48 h, read-out: Activity; procedure, shortened: as §3
RPMI-8226 = assay: Cytotoxicity against human RPMI8226 cells assessed as cell growth at 10 uM after 48 hrs by SRB assay relative to control; assay type: functional; conditions: RPMI-8226, 48 h, read-out: Activity; procedure, shortened: as §3
HCT-116 = assay: Cytotoxicity against human HCT116 cells assessed as cell growth at 10 uM after 48 hrs by SRB assay relative to control; assay type: functional; conditions: HCT-116, 48 h, read-out: Activity; procedure, shortened: as §1
SF-539 = assay: Cytotoxicity against human SF539 cells assessed as cell growth at 10 uM after 48 hrs by SRB assay relative to control; assay type: functional; conditions: SF-539, 48 h, read-out: Activity; procedure, shortened: as §3
CCRF-CEM = assay: Cytotoxicity against human CCRF-CEM cells assessed as cell growth at 10 uM after 48 hrs by SRB assay relative to control; assay type: functional; conditions: read-out: Activity; procedure, shortened: as §1
NCI-H322M = assay: Cytotoxicity against human NCI-H322M cells assessed as cell growth at 10 uM after 48 hrs by SRB assay relative to control; assay type: functional; conditions: read-out: Activity; procedure, shortened: as §3
UACC-257 = assay: Cytotoxicity against human UACC257 cells assessed as cell growth at 10 uM after 48 hrs by SRB assay relative to control; assay type: functional; conditions: UACC-257, 48 h, read-out: Activity; procedure, shortened: as §2
HL-60(TB) = assay: Cytotoxicity against human HL-60(TB) cells assessed as cell growth at 10 uM after 48 hrs by SRB assay relative to control; assay type: functional; conditions: HL-60, 48 h, read-out: Activity
Procedure, shortened: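 NCI Developmental Therapeutics Program 60-cell-line screen, first stage: a single dose of 10 μM against the panel, reported as percentage growth.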

SNB-75 = assay: Cytotoxicity against human SNB75 cells assessed as cell growth at 10 uM after 48 hrs by SRB assay relative to control; assay type: functional; conditions: SNB-75, 48 h, read-out: Activity; procedure, shortened: as §2
SN12C = assay: Cytotoxicity against human SN12C cells assessed as cell growth at 10 uM after 48 hrs by SRB assay relative to control; assay type: functional; conditions: read-out: Activity; procedure, shortened: as §3
MOLT-4 = assay: Cytotoxicity against human MOLT4 cells assessed as cell growth at 10 uM after 48 hrs by SRB assay relative to control; assay type: functional; conditions: MOLT-4, 48 h, read-out: Activity; procedure, shortened: as §3
OVCAR-3 = assay: Cytotoxicity against human OVCAR3 cells assessed as cell growth at 10 uM after 48 hrs by SRB assay relative to control; assay type: functional; conditions: OVCAR-3, 48 h, read-out: Activity; procedure, shortened: as §3
SNB-19 = assay: Cytotoxicity against human SNB19 cells assessed as cell growth at 10 uM after 48 hrs by SRB assay relative to control; assay type: functional; conditions: SNB-19, 48 h, read-out: Activity; procedure, shortened: as §2
A549 = assay: Cytotoxicity against human A549 cells assessed as cell growth at 10 uM after 48 hrs by SRB assay relative to control; assay type: functional; conditions: A549, 48 h, read-out: Activity; procedure, shortened: as §1
UO-31 = assay: Cytotoxicity against human UO31 cells assessed as cell growth at 10 uM after 48 hrs by SRB assay relative to control; assay type: functional; conditions: UO-31, 48 h, read-out: Activity; procedure, shortened: as §2
NCI-H522 = assay: Cytotoxicity against human NCI-H522 cells assessed as cell growth at 10 uM after 48 hrs by SRB assay relative to control; assay type: functional; conditions: NCI-H522, 48 h, read-out: Activity; procedure, shortened: as §3
CAKI-1 = assay: Cytotoxicity against human Caki1 cells assessed as cell growth at 10 uM after 48 hrs by SRB assay relative to control; assay type: functional; conditions: CAKI-1, 48 h, read-out: Activity; procedure, shortened: as §1
MDA-MB-468 = assay: Cytotoxicity against human MDA-MB-468 cells assessed as cell growth at 10 uM after 48 hrs by SRB assay relative to control; assay type: functional; conditions: MDA-MB-468, 48 h, read-out: Activity; procedure, shortened: as §3
SF-295 = assay: Cytotoxicity against human SF295 cells assessed as cell growth at 10 uM after 48 hrs by SRB assay relative to control; assay type: functional; conditions: SF-295, 48 h, read-out: Activity; procedure, shortened: as §3
PC-3 = assay: Cytotoxicity against human PC3 cells after 48 hrs by SRB assay; assay type: functional, cell-based; conditions: PC-3, 48 h
Procedure, shortened: (§4)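 Second-stage NCI-60 panel run by the NCI Developmental Therapeutics Program, covering nine tumour subpanels. Five concentrations were tested: 0.01, 0.1, 1, 10 and 100 μM. Percentage growth at each level was plotted against log10 drug concentration. GI50, TGI and LC50 were read from these dose-response curves. Subpanel MID values were divided into the full-panel MID to give selectivity ratios.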

OVCAR-8 = assay: Cytotoxicity against human OVCAR8 cells assessed as cell growth at 10 uM after 48 hrs by SRB assay relative to control; assay type: functional; conditions: OVCAR-8, 48 h, read-out: Activity; procedure, shortened: as §3
NCI/ADR-RES = assay: Cytotoxicity against human NCI/ADR-RES cells assessed as cell growth at 10 uM after 48 hrs by SRB assay relative to control; assay type: functional; conditions: read-out: Activity; procedure, shortened: as §3
MDA-MB-435 = assay: Cytotoxicity against human MDA-MB-435 cells assessed as cell growth at 10 uM after 48 hrs by SRB assay relative to control; assay type: functional; conditions: MDA-MB-435, 48 h, read-out: Activity; procedure, shortened: as §3
SK-MEL-2 = assay: Cytotoxicity against human SK-MEL-2 cells after 48 hrs by SRB assay; assay type: functional; conditions: SK-MEL-2, 48 h; procedure, shortened: as §4
OVCAR-4 [2] = assay: Cytotoxicity against human OVCAR4 cells after 48 hrs by SRB assay; assay type: functional; conditions: OVCAR-4, 48 h; procedure, shortened: as §4

Structure (SMILES) | growth at 10 µM (K562) [%] | growth at 10 µM (HOP-62) [%] | growth at 10 µM (SR) [%] | growth at 10 µM (MCF7) [%] | growth at 10 µM (COLO 205) [%] | growth at 10 µM (SF-268) [%] | growth at 10 µM (RPMI-8226) [%] | growth at 10 µM (HCT-116) [%] | growth at 10 µM (SF-539) [%] | growth at 10 µM (UACC-257) [%] | growth at 10 µM (HL-60(TB)) [%] | growth at 10 µM (SNB-75) [%] | growth at 10 µM (SN12C) [%] | growth at 10 µM (MOLT-4) [%] | growth at 10 µM (OVCAR-3) [%] | growth at 10 µM (SNB-19) [%] | growth at 10 µM (A549) [%] | growth at 10 µM (UO-31) [%] | growth at 10 µM (NCI-H522) [%] | growth at 10 µM (CAKI-1) [%] | also measured
O=C1c2ccccc2C(=O)c2c1cc(Sc1ccccc1)c1nsnc21 | 52 | 110 | 86.4 | 94.9 | 118 | 102 | 78.2 | 90.1 | 107 | 92.8 | 83.9 | 96.1 | 96.6 | 31.1 | 96.7 | 109 | 106 | 80.1 | 94.9 | 89 | growth at 10 µM (OVCAR-4 [1]): 57.8%; growth at 10 µM (CCRF-CEM): 15.7%; growth at 10 µM (NCI-H322M): 101%; growth at 10 µM (MDA-MB-468): 87.3%; growth at 10 µM (SF-295): 106%; IC50 (PC-3): > 15 µM; growth at 10 µM (OVCAR-8): 82.3%
O=C1c2ccccc2C(=O)c2c1cc(Sc1ccc(F)cc1F)c1nsnc21 | -21.1 | 58.5 | 0.2 | 6.58 | 104 | 8.47 | 6.29 | -63.1 | 58.8 | 43.9 | -37.7 | 42.9 | 9.12 | -41.6 | -52.3 | 87.3 | 112 | 70.3 | 61.1 | 24 | growth at 10 µM (NCI/ADR-RES): -26.2%; growth at 10 µM (MDA-MB-435): -85.3%; GI50 (SK-MEL-2): 2.34 µM; LC50 (SK-MEL-2): 9.41 µM; TGI (SK-MEL-2): 4.69 µM; growth at 10 µM (MDA-MB-468): -87%; GI50 (OVCAR-4 [2]): 0.34 µM; LC50 (OVCAR-4 [2]): 4.18 µM; TGI (OVCAR-4 [2]): 1.38 µM; growth at 10 µM (SF-295): 68.8%; IC50 (PC-3): 14.8 µM; growth at 10 µM (OVCAR-8): 0.32%
